# High-throughput results from PubChem.
# RGS4 pot: RGS4 potentiators or activators, primary screen, cell-based, HEK293 M3R inducible RGS4, calcium flux. AID 463111, 2010. B-score at 10 µM. carbachol calcium flux Fluo4; hits give low values. hit rate 0.92% among 310,000;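 active = B-score of the integrated calcium signal more than 4 SD below the library mean, with starting fluorescence not abnormally high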;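 also: negative B-score means reduced calcium response which marks RGS4 activation or potentiation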
#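 Reagent: ECmax carbachol challenge; Test system: M3R-expressing HEK293 line, RGS4 induced by doxycycline; Schedule: overnight RGS4 induction, 30 min dye load 37 °C, 20 min compound RT; Detection: calcium dye Fluo4 fluorescence; Read-out: Agonist-evoked peak-minus-minimum fluorescence over baseline, integrated ratio, B score.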
# MrgX1 allo act: positive allosteric modulators of MrgX1, primary screen, HEK293 cells, Fluo-4 calcium flux; Mas-related G-protein coupled receptor member X1 (Homo sapiens), Q96LB2; FDSS; hits give high values; B-score at 10 µM; hit rate 0.63% among 310,000; AID 588675, 2011;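 active = plate-corrected calcium response at least 3 library SD above typical, normal starting fluorescence, not activating the receptor alone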;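 also: compound read alongside a low EC10 to EC30 dose of BAM8-22 agonist; peak minus trough fluorescence over baseline measured at the second addition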
# Target sequence (Q96LB2 whole entry, looked up): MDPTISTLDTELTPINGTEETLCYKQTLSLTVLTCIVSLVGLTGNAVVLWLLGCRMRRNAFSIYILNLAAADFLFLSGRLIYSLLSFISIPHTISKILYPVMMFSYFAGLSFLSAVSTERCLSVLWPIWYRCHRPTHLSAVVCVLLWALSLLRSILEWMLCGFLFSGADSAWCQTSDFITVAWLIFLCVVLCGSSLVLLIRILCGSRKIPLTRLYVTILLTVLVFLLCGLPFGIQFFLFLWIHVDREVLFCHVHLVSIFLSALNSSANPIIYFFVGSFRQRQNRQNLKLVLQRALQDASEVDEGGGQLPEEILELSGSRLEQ
# RGS4 inh: RGS4 inhibitors, primary screen, cell-based, HEK293 M3R inducible RGS4, calcium flux | Fluo-4 calcium flux; hits give high values; triggered by carbachol at its EC20 | B-score at 10 µM | hit rate 0.45% among 310,000;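 active = B-score, a plate-corrected calcium signal, over three deviations above library mean, with baseline fluorescence within five deviations of library mean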;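 also: RGS4 expression induced by doxycycline in cells with stable M3 receptor; B-score is computed from the integrated fluorescence ratio over baseline after carbachol; higher B-score means a larger calcium signal and so more RGS4 inhibition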
# Lipid droplet: inhibitors of hepatocyte lipid droplet formation, primary screen, imaging, high-throughput imaging, BODIPY stain. hit rate 0.4% among 240,000. inhibition, % at 6.5 µM. AID 1656, 2009. AML12 mouse hepatocytes, oleate lipid droplets;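 active = lipid droplet intensity inhibited by at least 50%, with more than 500 cells counted; inconclusive = wells with under 300 cells, treated as cytotoxic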
#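 Assay system: AML12 hepatocytes (mouse) / Also added: 100 µM oleic acid challenge / Times: overnight treatment with compound plus oleate / Detection: high-content imaging of BODIPY-stained droplets and DAPI nuclei / Evaluation: % inhibition of lipid droplet signal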
# MrgX1 agonist: agonists of human MrgX1 receptor, primary screen, HEK293 cells, Fluo-4 calcium flux; Mas-related G-protein coupled receptor member X1 (Homo sapiens), Q96LB2; Fluo-4 calcium fluorescence, agonist mode; hits give high values; B-score at 10 µM; hit rate 0.44% among 310,000; AID 588627, 2011;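 active = calcium response B-score plate-corrected fluorescence ratio at least 3 library SD, with starting fluorescence B-score inside 5 SD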
#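 Material: MrgX1-expressing HEK293 cells / Dosing: compound as first of three additions / Incubation: overnight seeding, then 1 h dark dye loading / Signal: Fluo-4 NW calcium fluorescence / Evaluation: B-scored fluorescence response ratio / Benchmarks: positive and negative control wells on each plate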
# MrgX1 antagonist: antagonists of human MrgX1 receptor, primary screen, HEK293 cells, Fluo-4 calcium flux. BAM8-22 antagonism; hits give low values. AID 588676, 2011. B-score at 10 µM. hit rate 1.3% among 310,000. Mas-related G-protein coupled receptor member X1 (Homo sapiens), Q96LB2;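 active = calcium-response B-score plate-corrected more than 3 library SD below zero, starting fluorescence within 5 deviations, no agonist response on first addition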;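 also: peak minus trough fluorescence over baseline after final BAM8-22 challenge near maximal dose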
# A number is an active result; – = inactive; ? = inconclusive; · = not tested or not shown. Shown are actives, neighbours in structure and some others; about 3.8% of the full set was active somewhere.
SMILES,RGS4 pot,MrgX1 allo act,RGS4 inh,Lipid droplet,MrgX1 agonist,MrgX1 antagonist
Cc1nc2ccccc2c2oc(C(=O)N3CCN(c4ccc([N+](=O)[O-])cc4)CC3)cc12,–,6.6,–,–,–,–
CCOc1ccccc1/C=C(\NC(=O)c1ccccc1)C(=O)NCCC(=O)O,–,–,–,–,–,–
Cc1cc(-c2ccccc2)nc2cc(C(=O)N(Cc3ccccc3)Cc3ccccc3)nn12,-7.9,–,–,–,–,–
CCN(CC(=O)NCc1cccs1)C(=O)C1CC(=O)N(c2ccc(OC)cc2OC)C1 (configuration not stated),–,–,–,·,–,-4.85
CCc1nn(C(C)C(=O)NCc2cccc(Cl)c2)c(=O)c2cc3occc3n12 (configuration not stated),–,–,–,–,–,–
CC/C(=N\NC(=O)c1ccncc1)C12CC3CC(CC(C3)C1)C2,–,–,–,–,–,–
O=C(NC1CCCCC1)C(c1ccc(F)cc1)N(CCc1ccccc1)C(=O)CN1C(=O)c2ccccc2S1(=O)=O (configuration not stated),–,–,–,–,–,-8.9
COc1ccc(OC)c(CNC(=O)CCc2cn(C)c3ccccc23)c1,–,–,–,–,–,–
CN(C)C(/C=C/Nc1ccc(C#N)cc1)=C(C#N)C#N,–,–,–,·,–,-5.2
CCCCCCCOC(=O)C[N+](C)(C)CCOC1CC2CCC1(C)C2(C)C (configuration not stated),-8.2,·,–,–,·,·
CCc1ccc([C@@H]2CC=C(C(=O)O)[C@H](c3ccccc3F)N2S(=O)(=O)c2ccc(C)cc2)cc1,·,6.8,·,·,–,–
CCSc1ccc2cc(OC)ccc2[n+]1CC,–,–,–,–,–,–
COc1cc(/C=C2/C(=N)N3N=C(CC(=O)N4CCOCC4)SC3=NC2=O)ccc1OCc1ccc(F)cc1,–,16,–,–,–,–
COc1ccc(Cl)c2sc(N(CCN(C)C)C(=O)CCS(=O)(=O)c3ccc(C)cc3)nc12,–,–,–,·,–,–
O=C(Nc1ccc(Cl)cc1)Nc1ccc2c(c1)N1CCN=C1S2,–,–,–,·,–,-5.2
O=C(N/N=C/c1ccc2cccc(OCc3ccccc3)c2n1)c1ccc(Br)cc1,-10,–,–,·,–,–
CC(=O)NCCOc1nc(N2CCCCC2)nc(N2CCCCC2)n1,–,–,–,–,–,–
CC(=O)c1ccc(NC(=O)c2ccc3nc(-c4ccco4)c(-c4ccco4)nc3c2)cc1,–,–,–,–,–,-6.7
CC(C)OC(=O)Nc1ccc2c(c1)N(C(=O)CCN1CCOCC1)c1ccccc1CC2,–,–,–,–,–,–
CCOc1cc2c(cc1/C=C/c1noc(C)c1[N+](=O)[O-])OC(C)C2 (configuration not stated),–,–,–,–,41,–
CC1=NN(C(N)=S)C(=O)C1N=Nc1cccc(Cl)c1C (configuration not stated),–,8.6,–,–,–,–
COC(=O)c1ccc(/C(O)=C(\C#N)c2nc3ccccc3s2)cc1,–,–,–,·,28,–
CC(Oc1ccc2ccc(=O)oc2c1)C(=O)NC1CC(C)(C)NC(C)(C)C1 (configuration not stated),–,–,–,–,–,–
O=S1(=O)N=C2CCCCCN2C(c2ccc(F)cc2)N1 (configuration not stated),–,–,–,–,–,–
Cn1c(SCc2nc3ccccc3s2)nnc1-c1cccs1,–,–,–,·,–,–
Cc1ccc(/C=C/C(=O)c2ccccc2O)cc1,–,–,–,–,–,–
CN(CC(=O)NCCc1ccc(Cl)cc1)S(=O)(=O)c1cccs1,–,–,–,–,–,–
Cc1ccc(C)c(NC(=S)c2ccc3ccccc3n2)c1,–,–,–,55.9,–,–
